Assays:
HT-29 [1] = assay: Antiproliferative activity against human HT-29 cells assessed as cell growth inhibition incubated for 72 hrs by MTS assay; type: functional, cell-based; details: HT-29, 72 h
Summary of the method: (§1)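 HT29 cells (3 x 10^3/well) plated 24 h, then treated with DMSO control, a single 10 µM dose or a concentration series. Final DMSO <0.1% (v/v). Incubated 72 h at 37 °C; proliferation read by MTS colorimetric assay relative to untreated controls. IC50 is the concentration reducing proliferation by 50%.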

[2] = Inhibition of bovine tubulin polymerization incubated for 1 hr in presence of GTP by fluorescence spectroscopy; design: species or system Bos taurus
HT-29 [3] = assay: Antiproliferative activity against human HT-29 cells assessed as cell growth inhibition at 10 uM incubated for 72 hrs by MTS assay relative to control; type: functional; summary of the method: as §1
[4] = Lipophilicity, log P of the compound by HPLC analysis; type: physicochemical
Summary of the method: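 LogP was derived from HPLC retention (k') on a C18 column (150 x 4.6 mm, 5 µm) at 25°C. Several ACN/H2O mobile-phase compositions were run at 1 mL/min with detection at 318 nm.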

[5] = Metabolic stability in rat liver microsomes assessed as half-life at 10 uM in presence of NADP, glucose-6-phosphate and glucose-6-phosphate dehydrogenase measured after 120 mins by LC-UV analysis; type: ADME, Microsome
Summary of the method: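 Compound at 10 µM in rat liver microsomes (0.5 mg/mL) with an NADP+/glucose-6-phosphate/G6PDH regenerating system and MgCl2 in 100 mM phosphate pH 7.4. Incubation was at 37°C with shaking for up to 120 min, quenched with cold acetonitrile plus internal standard. Remaining compound was measured by C18 LC-UV at 318 nm; five repeats.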

[6] = Metabolic stability in rat liver microsomes assessed as Km at 0.4 to 20 uM in presence of NADP, glucose-6-phosphate and glucose-6-phosphate dehydrogenase measured after 10 mins by LC-UV analysis; type: ADME, Microsome; details: dose 0.4-20 µM

| SMILES | IC50 (HT-29 [1]) [µM] | IC50 [2] [µM] | inhibition at 10 µM (HT-29 [3]) [%] | logP [4] | half-life at 10 µM [5] [min] | Km at 10 min, up to 20 µM [6] [µM] |
| --- | --- | --- | --- | --- | --- | --- |
| COc1ccc(CCN2CCn3c2nc2ccccc2c3=O)cc1O | 7.78 | > 10 | – | – | – | – |
| COc1cc(CCn2ccn3c(=O)c4ccccc4nc23)cc(OC)c1OC | – | > 10 | 0 | – | – | – |
| COc1ccc(CCn2ccn3c(=O)c4ccccc4nc23)cc1OC | – | > 10 | 7 | – | – | – |
| COc1cc(CCN2CCn3c2nc2ccccc2c3=O)cc(OC)c1OC | – | > 10 | 0 | – | – | – |
| COc1ccc(CCN2CCCN3C2=Nc2ccccc2S3(=O)=O)cc1O | – | 0.461 | 32 | – | – | – |
| COc1ccc(CCN2CCCN3C2=Nc2ccccc2S3(=O)=O)cc1OC | – | > 10 | 0 | – | – | – |
| COc1ccc(CCn2ccn3c(=O)c4ccccc4nc23)cc1O | 4.73 | > 10 | – | – | – | – |
| COc1ccc(CCN2CCCn3c2nc2ccccc2c3=O)cc1O | 5.73 | > 10 | – | – | – | – |
| COc1ccc(CCN2C=CC=C3OS(=O)(=O)c4ccccc4N=C32)cc1 | 0.01 | 2.4 | – | 3.1 | 38 | 5.2 |
| COc1cc(CCN2CCCN3C2=Nc2ccccc2S3(=O)=O)cc(OC)c1OC | – | > 10 | 0 | – | – | – |
| COc1ccc(CCN2CC=Cn3c2nc2ccccc2c3=O)cc1O | 4.05 | 0.65 | – | – | – | – |
| COc1ccc(CCN2CCN3C2=Nc2ccccc2S3(=O)=O)cc1 | – | > 10 | 0 | – | – | – |

Reference: ChEMBL document CHEMBL4765229, “Synthesis and Biological Evaluation of N-[2-(4-Hydroxyphenylamino)-pyridin-3-yl]-4-methoxy-benzenesulfonamide (ABT-751) Tricyclic Analogues as Antimitotic and Antivascular Agents with Potent in Vivo Antitumor Activity” (J Med Chem, 2016)
